From PubChem BioAssay
KCNK3 block – human KCNK3 channel inhibitors, primary screen, CHO cells, FluxOR thallium flux, B-score; 340,000 tested, 0.84% active; AID 602410, 2012; B-score at 10 µM; FluxOR fluorescence; hits give low values;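 active = B-score under library mean minus 4 SD, starting fluorescence ratio at most library mean plus 5 SD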;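 note: more negative B-score means stronger inhibition of thallium flux through KCNK3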
Target sequence (O14649 whole entry, looked up): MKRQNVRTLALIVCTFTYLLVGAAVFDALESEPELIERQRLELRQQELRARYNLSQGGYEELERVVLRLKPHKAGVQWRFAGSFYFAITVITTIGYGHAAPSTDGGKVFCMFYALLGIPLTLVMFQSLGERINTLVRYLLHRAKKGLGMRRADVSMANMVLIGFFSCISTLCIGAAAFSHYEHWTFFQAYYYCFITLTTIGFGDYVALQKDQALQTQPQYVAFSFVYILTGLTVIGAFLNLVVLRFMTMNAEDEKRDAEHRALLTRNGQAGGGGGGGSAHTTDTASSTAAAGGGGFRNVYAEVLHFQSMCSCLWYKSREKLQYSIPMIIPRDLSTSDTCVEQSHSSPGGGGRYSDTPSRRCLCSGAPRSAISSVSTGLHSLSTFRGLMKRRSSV
KCNQ1 inh – inhibitors of human KCNQ1 channel, primary screen, cell-based, thallium flux, high-throughput; CHO-K1 KCNQ1, FluxOR thallium flux fluorescence; hits give high values; AID 2642, 2010; 310,000 tested, 1.3% active; B-score at 10 µM; Potassium voltage-gated channel subfamily KQT member 1 (Homo sapiens), P51787;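 active = compounds whose thallium flux B-score, printed positive for inhibition, exceeds three library SD while starting fluorescence stays within three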;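 note: channel opened by potassium depolarization with thallium stimulus after 20 min compound exposure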
KCNK9 inh – KCNK9 potassium channel inhibitors, primary screen, HEK293 cells, thallium flux; Potassium channel subfamily K member 9 (Homo sapiens), Q9NPC2; FluxOR thallium flux fluorescence; hits give low values; B-score at 10 µM; 310,000 tested, 1.2% active;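 active = ratio B-score over 3 SD below the library mean, with starting fluorescence within 5 SD of its mean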;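 note: negative B-score means less thallium flux so channel inhibition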
KCNQ1 pot – potentiators or activators of KCNQ1 channel, primary screen, cell-based, thallium flux, high-throughput; Potassium voltage-gated channel subfamily KQT member 1 (Homo sapiens), P51787; CHO-K1 KCNQ1, thallium flux FluxOR fluorescence; hits give high values; B-score at 10 µM; 310,000 tested, 0.35% active;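 active = fluorescence ratio B-score, a plate-corrected score, at least three library SD, with initial intensity B-score within 5 SD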
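Schedule – 37 °C overnight plating, 90-min dark dye load, 20-min compound pretreatment · System – stable KCNQ1 CHO-K1 line · Probe or stimulus – thallium- and potassium-containing depolarizing buffer · Measured by – kinetic FluxOR fluorescence, 10 s baseline plus 110 s post-stimulus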
Cl transport mod – KCC2 cotransporter modulators, thallium flux, primary screen, cell-based, HEK293 KCC2, FluoZin-2 fluorescence, MLSMR; KCC2 cells, thallium flux FluoZin-2 fluorescence; B-score of Tl+ flux slope (higher = more flux/activation; lower = inhibition) at 10 µM; 190,000 tested, 2.2% active;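 active = thallium flux slope and its plate-corrected score both differing from the plate sample mean at a set confidence after two filtering rounds, in either direction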;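 note: slope of fluorescence scaled to starting intensity during 10 to 20 s after thallium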
hERG protect – hERG rescue from dofetilide block, primary screen, cell-based, CHO-hERG, FluxOR thallium flux, dofetilide IC70; dofetilide IC70 present; 310,000 tested, 0.51% active; activation (rescue from dofetilide block), less the hit threshold, % at 10 µM;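 active = activation above the mean of controls blocked by dofetilide plus 5 SD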;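 note: thallium influx through hERG after potassium depolarization seen as dye fluorescence rise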
Large screens that a line does not name were inactive. Sampled rows, rich in hits. Any-hit rate of the full collection: about 4.1%.

CN(CC(=O)Nc1cccc(F)c1)C(=O)c1ccccc1OCCOc1ccccc1	none (no result: Cl transport mod)
Cc1ccc(-c2nnc(CSc3nnc(COc4ccccc4)n3-c3ccc(C)cc3)o2)cc1	KCNQ1 inh 6 (no result: Cl transport mod)
O=C(NC(CC(=O)N1CCN(c2ccccc2O)CC1)c1ccccc1)c1ccccc1Cl (centres undefined)	none (no result: KCNQ1 inh, KCNK9 inh, KCNQ1 pot, Cl transport mod, hERG protect)
COc1ccc(-c2noc(CSc3ccccc3)n2)cc1OC	none (no result: Cl transport mod)
O=C(Nc1ccccn1)c1ccc(Cl)c(S(=O)(=O)N2CCCC2)c1	none (no result: Cl transport mod)
CC1(c2ccccc2Cl)NC(=O)N(CC(=O)c2ccc3c(c2)OCO3)C1=O (centres undefined)	none (no result: Cl transport mod)
OCCNc1nc(-c2ccccc2)c2cc(Cl)ccc2n1	none
Cc1c(N=Nc2c(-c3ccc([N+](=O)[O-])cc3)[nH]n(C(N)=S)c2=O)cccc1[N+](=O)[O-]	none (no result: KCNQ1 inh, KCNK9 inh, KCNQ1 pot, hERG protect)
Cc1cc(N2CCC(C)CC2)nc(-c2ccccc2O)n1	none
CC(=O)N(\C=C/C=C/C=C1\Sc2ccccc2C1=O)c1ccccc1	KCNQ1 inh 7
CC(CC(=O)Nc1ccc(F)c([N+](=O)[O-])c1)c1ccccc1 (centres undefined)	KCNQ1 inh 6
COc1ccc(S(=O)(=O)N2CCCC2C(=O)Nc2nnc(-c3cccnc3)s2)cc1 (centres undefined)	hERG protect 7.5 (no result: Cl transport mod)
Cc1nc(-c2ccc(F)cc2)c(CC(=O)N(C)CC(=O)Nc2ccc(Cl)c(C(F)(F)F)c2)s1	none (no result: KCNQ1 inh, KCNK9 inh, KCNQ1 pot, Cl transport mod, hERG protect)
CCn1c(SCc2ccccc2)nc2ccccc2c1=O	none (no result: Cl transport mod)
O=C(Nc1ccc(OCC(F)(F)C(F)F)c(C(F)(F)F)c1)c1ccccc1O	KCNK9 inh -6.6
Cc1ccc(-c2nn(-c3ccc(F)cc3)cc2C(=O)N2CCN(C3CCS(=O)(=O)C3)CC2)cc1 (centres undefined)	none (no result: KCNQ1 inh, KCNK9 inh, KCNQ1 pot, Cl transport mod, hERG protect)
Oc1ccc2ccccc2c1N=Nc1ccccn1	KCNK9 inh -7.3
COc1ccc(NC(=O)c2nc[nH]c2C(=O)N2CCN(c3ccccc3)CC2)cc1	hERG protect 5.7
CCCOc1ccc(-c2c(C(=O)N/N=C/c3ccccc3OCC)nnn2-c2nonc2N)cc1	hERG protect 37 (no result: Cl transport mod)
COc1ccc(/C=C2\SC(=O)N(CC(=O)NCCCn3ccnc3)C2=O)cc1	KCNQ1 inh 7 (no result: Cl transport mod)
COC(=O)c1cc(=O)n(Cc2ccco2)c(=Nc2ccc(F)cc2)s1	none
CC(=O)c1cccc(N(CC(=O)Nc2ccc(S(=O)(=O)N3CCOCC3)cc2)S(C)(=O)=O)c1	none (no result: Cl transport mod)
Cc1ccc(-n2c(Cl)c(Cl)nc(Cl)c2=O)cc1	none (no result: KCNQ1 inh, KCNK9 inh, KCNQ1 pot, hERG protect)
S=C(NCCNCc1ccccc1)NC1CCCCC1	KCNK9 inh -7.1 (no result: KCNK3 block)
COC(=O)C1=NN(C(=O)c2ccc(Cl)cc2)C(O)(c2ccccc2)C1 (centres undefined)	KCNQ1 pot 39, Cl transport mod 17.3, hERG protect 38.5
CCCCOc1ccccc1NC(=O)Cn1c(-c2nonc2N)nc2ccccc21	KCNK3 block -8.8
CC(C)NC(=O)/C(C#N)=C\c1ccc(N(C)C)o1	KCNK9 inh -7
CC1N(C)c2cc(NC(=O)c3cccs3)c(P(=O)(Nc3ccc([N+](=O)[O-])cc3)N3CCOCC3)cc2C1(C)C (centres undefined)	KCNK9 inh -7.2
COc1ccc(NC(=O)/C(=C/c2ccc(OC(C)=O)c(OC)c2)NC(C)=O)cc1	KCNQ1 pot 88
O=C(NC(=S)Nc1ccccc1N1CCCCC1)c1ccco1	Cl transport mod 19.9, hERG protect 14.2
Cc1ccc(S(=O)(=O)N2CCOCC2)cc1NC(=O)COc1cccc(Oc2ccccc2)c1	KCNQ1 inh 6 (no result: Cl transport mod)
Nc1nc2n(n1)C(=O)CC(c1ccccc1[N+](=O)[O-])N2 (centres undefined)	none
COc1cccc(CN2CCC(CO)(CC3CCCCO3)CC2)c1 (centres undefined)	none
Cc1ccc(/C=N/NC(=O)c2cc3c(s2)CCCC3)o1	none (no result: KCNQ1 inh, KCNK9 inh, KCNQ1 pot, Cl transport mod, hERG protect)
N#Cc1nc(-c2ccccc2Cl)oc1NCc1ccco1	KCNK9 inh -7.5
COc1ccccc1C=NN=C(NN=Cc1ccccc1OC)NN=Cc1ccccc1OC	KCNK3 block -11.2 (no result: KCNQ1 inh, KCNK9 inh, KCNQ1 pot, Cl transport mod, hERG protect)
